# Active and inactive are the calls of the source.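 Rule for the calls, unless noted: active = inhibition at or above 50% at 10 µM; inactive = inhibition below 50%.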
# Assays:
# [1] = inhibitors of TNFa-induced NFkB p65 translocation, primary screen, imaging, HUVEC, MLSMR starter and 10KST1 sets (AID 438;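 active = inhibition above 20% together with a positive visual image hit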;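 note: compound added about 3h40 before a 20 min TNFalpha stimulation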;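 for inhibition: signal is the nuclear over cytoplasmic p65 intensity ratio per well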); settings: HUVEC TNFa-induced p65 nuclear translocation; cell count: measured here: nuclei count (cytotoxicity indicator), at 2.08 µM; inhibition: at 2 µM, stronger effect = higher value, 0% TNFa-plus-vehicle, 100% no-TNFa wells
# [2] = inhibitors of mutant huntingtin aggregation, primary screen, imaging, exon1htt(103Q)mCFP cells, high-content imaging (AID 483;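 active = visual image review flags a hit and inhibition of aggregation exceeds 20%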;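 note: compound exposure lasted 3 days before fixation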;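 for nuclei count: percent of the per-plate median nuclei count of sample wells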); settings: exon1htt(103Q)mCFP cell line, aggregate imaging, at 2 µM; inhibition of aggregation: stronger effect = higher value; nuclei count: measured here: cell count, toxicity
# [3] = inhibitors of E-selectin induction by TNFa, primary screen, imaging, HUVEC, immunofluorescence, MLSMR starter and 10KST1 sets (AID 487;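 active = visually confirmed hit in the image check and inhibition above 20%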;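 for inhibition: signal is fraction of cell area covered by stained E-selectin grains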;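 for nuclei count: 100% = median nuclei count of all wells on the same plate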); settings: HUVEC TNFalpha-induced E-selectin immunofluorescence imaging, at 2 µM; inhibition: stronger effect = higher value; nuclei count: measured here: cell number, toxicity
# [4] = molecular target: Voltage-gated potassium channel subunit beta-2 (Rattus norvegicus) (UniProt P62483); assay: KvBeta enzyme negative modulators, primary screen, biochemical, NADPH fluorescence (AID 622;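 active = fluorescence slope higher than the sample average by over 3 SD, cut at about -0.22 in these data, passing the limit was not always enough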;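 note: slope of raw intensity against log time taken from 70 to 1610 s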); settings: recombinant KvBeta, 4-cyanobenzaldehyde reduction, at 10 µM, stronger effect = higher value
# Sequence of Voltage-gated potassium channel subunit beta-2 (Rattus norvegicus) (P62483 whole entry, looked up): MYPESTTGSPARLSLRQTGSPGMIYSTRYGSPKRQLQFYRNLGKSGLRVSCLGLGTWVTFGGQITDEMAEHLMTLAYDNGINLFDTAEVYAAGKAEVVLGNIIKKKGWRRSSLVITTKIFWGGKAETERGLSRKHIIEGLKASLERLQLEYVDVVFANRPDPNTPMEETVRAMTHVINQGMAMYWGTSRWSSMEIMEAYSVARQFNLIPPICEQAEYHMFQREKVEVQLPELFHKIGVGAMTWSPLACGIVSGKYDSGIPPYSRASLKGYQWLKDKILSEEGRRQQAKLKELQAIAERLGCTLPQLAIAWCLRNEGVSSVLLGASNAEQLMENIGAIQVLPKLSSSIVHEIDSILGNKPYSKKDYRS
# [5] = molecular target: Voltage-gated potassium channel subunit beta-2 (Rattus norvegicus) (UniProt P62483); assay: KvBeta positive modulators, primary screen, biochemical, NADPH fluorescence (AID 623;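 active = NADPH fluorescence slope more negative than the mean of all samples by about 3 SD, 99.7% confidence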;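 note: fluorescence intensity change per second fitted from 20 to 320 s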); settings: Recombinant KvBeta, NADPH fluorescence decrease slope, 10 min; at 10 µM; stronger effect = lower value
# [6] = molecular target: Alpha-2C adrenergic receptor (Homo sapiens) (UniProt P18825); assay: modulators of alpha2C/GIRK thallium flux, primary screen, cell-based, HEK293 alpha2C/GIRK1/2 (AID 624;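 active = fluorescence slope after compound addition differing from the mean of all screened samples at 99.7% confidence, in either direction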;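 note: slope of fluorescence ratio to pre-addition baseline per second over 15 to 24 s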); settings: thallium flux BTC fluorescence, at 10 µM, actives lie on both sides
# Sequence of Alpha-2C adrenergic receptor (Homo sapiens) (P18825 whole entry, looked up): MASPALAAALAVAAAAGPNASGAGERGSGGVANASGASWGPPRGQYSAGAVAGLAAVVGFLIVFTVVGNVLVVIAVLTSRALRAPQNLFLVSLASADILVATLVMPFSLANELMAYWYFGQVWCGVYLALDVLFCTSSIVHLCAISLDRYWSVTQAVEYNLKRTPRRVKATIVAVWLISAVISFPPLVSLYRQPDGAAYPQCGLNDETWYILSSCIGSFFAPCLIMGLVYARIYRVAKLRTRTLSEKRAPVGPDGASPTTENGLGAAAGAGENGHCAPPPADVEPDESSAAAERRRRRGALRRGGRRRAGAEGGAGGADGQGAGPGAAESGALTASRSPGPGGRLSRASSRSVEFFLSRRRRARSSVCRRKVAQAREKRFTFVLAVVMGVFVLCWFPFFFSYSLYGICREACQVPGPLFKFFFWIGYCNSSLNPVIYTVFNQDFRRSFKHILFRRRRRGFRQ
# [7] = inhibitors of Sendai virus-induced IRF3 signaling, primary screen, TLR/RLR signaling modifier project, cell-based, Sendai virus stimulus, luciferase, 10K MLSCN set (AID 602276); settings: HEK293 RL24 IRF3 luciferase reporter, at 10 µM, stronger effect = higher value;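 note: firefly luciferase from ISG56 promoter only with Renilla not read in this screen; 0% = Sendai virus plus DMSO and 100% = medium plus DMSO without virus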
# [8] = inhibitors of poly I:C-induced TLR3 signaling, primary screen, cell-based, poly I:C stimulus, luciferase, 10K MLSCN set (AID 602277;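 active = inhibition of the reporter signal at or above 50%; inactive = inhibition below 50%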); settings: HEK293-TLR3 RL24 IRF3 luciferase reporter, at 10 µM, stronger effect = higher value
# [9] = inhibitors of larval lipid processing in zebrafish, primary screen, whole organism, PED6 fluorescence, gall bladder and intestine (AID 686;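 active = a full or partial loss of lipid-probe fluorescence in the fish gall bladder, intestine or both, judged by eye; inactive = no fluorescence loss, or compound toxic to the fish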;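 note: larvae 5 to 7 days old with five fish per well; signal comes from phospholipase A2 cleavage of quenched PED6 carried via bile; overnight exposure to compound and PED6 before scoring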); settings: Zebrafish larvae PED6 lipid processing, fluorescence scoring; screened at 20 µM (by protocol)
# Summary of the method: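 Doses: 20 µM single dose. Test system: live zebrafish larvae aged 5-7 days, whole organism. Quantity: five larvae per well. Measured by: By-eye fluorescence microscopy. Reagent: ingested quenched lipid PED6 at 100 nM. Read-out: visual per-well fluorescence inhibition score. Times: overnight exposure of larvae to compound plus PED6.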
Structure (SMILES),cell count [1],inhibition [1],inhibition of aggregation [2],nuclei count [2] [%],inhibition [3],nuclei count [3] [%],fluorescence slope [4],NADPH fluorescence slope [5],slope [6],inhibition [7],inhibition [8],outcome [9]
CC(=O)CCc1ccc(OCCCCn2cncn2)cc1,513,6.8% (inactive),15.6% (inactive),92.1,-58.4% (inactive),116,-0.625 (inactive),-1.7e-05 (inactive),0.00807 (inactive),1.5% (inactive),-5.67% (inactive),–
COC(=O)[C@H](CCSC)NC(=O)Nc1cc(C)ccc1C,476,-7.4% (inactive),7.6% (inactive),90.6,-5.7% (inactive),86.5,-0.616 (inactive),-3.2e-05 (inactive),0.00712 (inactive),11.7% (inactive),31% (inactive),–
CCN1C(=C2C(=O)c3ccccc3C2=O)C=Cc2ccccc21,347,23.3% (active),-4% (inactive),107,-27.1% (inactive),117,-0.284 (inactive),-1.4e-05 (inactive),0.00581 (inactive),-14.8% (inactive),-27.9% (inactive),–
Cn1c(=O)[nH]c(=O)c2c1nc(N1CCCCC1)n2CCSc1ncccn1,637,-11.8% (inactive),-16.6% (inactive),93,-20.6% (inactive),122,-0.438 (inactive),-6.7e-05 (inactive),0.00492 (inactive),10% (inactive),25.5% (inactive),–
O=C(NCc1ccccc1)C1CCN(S(=O)(=O)c2cccc3cccnc23)CC1,823,-3% (inactive),19% (inactive),65.6,-37.7% (inactive),111,-0.57 (inactive),1.3e-05 (inactive),0.00702 (inactive),-3.36% (inactive),33.1% (inactive),–
Cc1cc(C(=O)Nc2sc3c(c2C#N)CCCCC3)cs1,651,6% (inactive),-8.1% (inactive),107,-7.5% (inactive),100,-0.581 (inactive),-1.2e-05 (inactive),0.00236 (inactive),-33.9% (inactive),-119% (inactive),–
Cc1ccccc1Cn1ccc(NC(=O)c2cnn3c(C(F)(F)F)cc(-c4ccco4)nc23)n1,568,-3.8% (inactive),10.6% (inactive),96.8,-7.4% (inactive),99.2,-0.613 (inactive),-5.8e-05 (inactive),0.00253 (inactive),19.2% (inactive),32% (inactive),–
O=c1oc2ccccc2c(O)c1CN1CCCCC1,361,2.9% (inactive),4.9% (inactive),48.1,-83.3% (inactive),117,-0.407 (inactive),-6.8e-05 (inactive),0.00535 (inactive),15.4% (inactive),8.62% (inactive),–
O=C(CSc1nnc(-c2ccc(Br)cc2)n1C1CCCCC1)N1CCCC1,306,-17.8% (inactive),5.3% (inactive),101,4.3% (inactive),81.3,-0.371 (inactive),1.5e-05 (inactive),0.00599 (inactive),-3.56% (inactive),-4.51% (inactive),inactive
CCOC(=O)CC(=O)CSc1nc(-c2cccnc2)ccc1C#N,908,11.4% (inactive),-23.5% (inactive),87.2,-90.5% (inactive),128,-0.0463 (active),-1.8e-05 (inactive),0.013 (active),-15.8% (inactive),-33.1% (inactive),inactive
CC(N)C12CC3CC(C1)CC(C(C)N)(C3)C2 (stereo not given),394,3% (inactive),-16.2% (inactive),102,-14.3% (inactive),103,-0.38 (inactive),-6.5e-05 (inactive),0.00438 (inactive),13.4% (inactive),13.6% (inactive),inactive
COc1ccc(OC)c(NC(=O)CS(=O)(=O)c2ccccc2)c1,410,-0.6% (inactive),-1.6% (inactive),107,-66.5% (inactive),121,-0.438 (inactive),1.3e-05 (inactive),0.00539 (inactive),-3.16% (inactive),6.62% (inactive),inactive
COc1ccc(NC(=O)CSc2ccccn2)cc1OC,554,-42.2% (inactive),5.1% (inactive),107,10.4% (inactive),88.2,-0.384 (inactive),-1.5e-05 (inactive),0.00501 (inactive),-19.5% (inactive),-27.7% (inactive),inactive
CC(C)(C)NS(=O)(=O)c1ccc(CCC(=O)O)cc1,395,4.2% (inactive),-0.1% (inactive),82.6,-68.6% (inactive),110,-0.456 (inactive),-4.3e-05 (inactive),0.00422 (inactive),9.55% (inactive),4.51% (inactive),inactive
CCOC(=O)c1nnc2ccnn2c1N,529,6.8% (inactive),-6.1% (inactive),108,-120% (inactive),111,-0.448 (inactive),-0.000165 (inactive),0.00514 (inactive),8.28% (inactive),16.2% (inactive),inactive
COc1cc(Cn2c(-c3nonc3N)nc3ccccc32)ccc1C,329,-1.5% (inactive),-18.3% (inactive),65,-20.1% (inactive),99.4,-0.591 (inactive),-1.7e-05 (inactive),0.00556 (inactive),29.4% (inactive),53.2% (active),–
O=C(CN(CC1CCCO1)S(=O)(=O)c1ccc(S(=O)(=O)NC2CC2)cc1)Nc1ccccc1 (stereo not given),502,-15.8% (inactive),17.8% (inactive),83.4,12.1% (inactive),96.1,-0.384 (inactive),-4.7e-05 (inactive),0.00436 (inactive),7.42% (inactive),7.34% (inactive),inactive
O=C1COc2ccc(C(=O)COC(=O)CCc3ccc(S(=O)(=O)N4CCOCC4)cc3)cc2N1,410,-1.9% (inactive),12.6% (inactive),90.4,-119% (inactive),104,-0.37 (inactive),-5.9e-05 (inactive),0.00618 (inactive),4.84% (inactive),23.5% (inactive),–
CCOc1ccccc1N1C(=O)c2ccc(C(=O)Nc3cccnc3)cc2C1=O,594,0.8% (inactive),1.8% (inactive),105,-38.7% (inactive),109,-0.482 (inactive),1.2e-05 (inactive),0.00693 (inactive),11.8% (inactive),21% (inactive),–
COc1ccc(-c2noc(CCCOc3ccccc3)n2)cc1OC,429,1.5% (inactive),21% (inactive),93,-33% (inactive),134,-0.473 (inactive),-1.6e-05 (inactive),0.00512 (inactive),-2.22% (inactive),-9.66% (inactive),inactive
CCCN1CCN(C(=O)Cn2cccc2C(=O)c2ccccc2)CC1,568,5.4% (inactive),-4.9% (inactive),109,-0.1% (inactive),108,-0.405 (inactive),-5.8e-05 (inactive),0.00424 (inactive),7.77% (inactive),11.7% (inactive),inactive
COC(=O)c1ccc(COC(=O)c2c(C)nn(Cc3ccccc3Cl)c2Cl)o1,431,-20.9% (inactive),7% (inactive),73.5,46.3% (inactive),70.3,-0.408 (inactive),1.7e-05 (inactive),0.00741 (inactive),17.9% (inactive),19.2% (inactive),inactive
COCCn1c(Sc2nc(C)cs2)nc2c1c(=O)[nH]c(=O)n2C,422,5% (inactive),-38.9% (inactive),105,-78.3% (inactive),78.1,-0.475 (inactive),-1.5e-05 (inactive),0.00482 (inactive),17.1% (inactive),11.3% (inactive),inactive
c1ccc(N=P(c2nc3ccccc3o2)(N2CCOCC2)N2CCOCC2)cc1,547,-7.9% (inactive),23.4% (inactive),87.6,-1.8% (inactive),107,-0.497 (inactive),-1.9e-05 (inactive),0.00625 (inactive),3.09% (inactive),-19.6% (inactive),–
COC(=O)c1cc(=O)n(Cc2ccc3c(c2)OCO3)c(=Nc2ccccc2)s1,575,2.9% (inactive),8.9% (inactive),124,-30.3% (inactive),107,-0.545 (inactive),-3.4e-05 (inactive),0.00623 (inactive),12.2% (inactive),27.1% (inactive),–
CCc1nnc(NC(=O)c2ccc(S(=O)(=O)NCC(C)C)cc2)s1,494,-4.1% (inactive),-18.5% (inactive),100,-73.7% (inactive),210,-0.491 (inactive),-3.9e-05 (inactive),0.00682 (inactive),-15.9% (inactive),-61.5% (inactive),–
C=CCOc1ccc(CN(C)CC(=O)N(CC(C)C)c2c(N)n(CC(C)C)c(=O)[nH]c2=O)cc1,492,8.3% (inactive),-8.7% (inactive),101,-77.8% (inactive),123,-0.452 (inactive),-4.3e-05 (inactive),0.00414 (inactive),21.6% (inactive),19.4% (inactive),inactive
